Results: ChEMBL document CHEMBL5661979, “Pharmacological inhibition of BMK1 suppresses tumor growth through promyelocytic leukemia protein” (Cancer Cell, 2010)

Experiments:
[1] = biological target: Cyclin-dependent kinase 12 (Homo sapiens, UniProt Q9NYV4); experiment: Inhibition of CRK7 in human HeLa cells lysate pre incubated for 15 mins followed by ADP acyl phosphate probe addition and measured after 10 mins by LC-MS/MS analysis; type: subcellular
[2] = Inhibition of CK1g1/g2/g3 in human HeLa cells lysate pre incubated for 15 mins followed by ADP acyl phosphate probe addition and measured after 10 mins by LC-MS/MS analysis; type: subcellular
[3] = biological target: Ribosomal protein S6 kinase alpha-5 (Homo sapiens, UniProt O75582); experiment: Inhibition of MSK1 domain 1 K1 site in human HeLa cells lysate at 10 uM pre incubated for 15 mins followed by ADP acyl phosphate probe addition and measured after 10 mins by LC-MS/MS analysis relative to control; type: subcellular; conditions: time 25.0 min
[4] = biological target: Mitogen-activated protein kinase kinase kinase 2 (Homo sapiens) (UniProt Q9Y2U5); experiment: Inhibition of MAP3K2 in human HeLa cells lysate at 50 uM pre incubated for 15 mins followed by ADP acyl phosphate probe addition and measured after 10 mins by LC-MS/MS analysis relative to control; type: subcellular; conditions: time 25.0 min
[5] = biological target: Phosphatidylinositol 4-phosphate 3-kinase C2 domain-containing subunit beta (Homo sapiens, UniProt O00750); experiment: Inhibition of PIK3C2B in human HeLa cells lysate pre incubated for 15 mins followed by ATP acyl phosphate probe addition and measured after 10 mins by LC-MS/MS analysis; type: subcellular
[6] = biological target: Ribosomal protein S6 kinase beta-2 (Homo sapiens, UniProt Q9UBS0); experiment: Inhibition of P70S6KB in human HeLa cells lysate at 2 uM pre incubated for 15 mins followed by ATP acyl phosphate probe addition and measured after 10 mins by LC-MS/MS analysis relative to control; type: subcellular; conditions: time 25.0 min
[7] = Inhibition of PCTAIRE2/ICK in human HeLa cells lysate pre incubated for 15 mins followed by ADP acyl phosphate probe addition and measured after 10 mins by LC-MS/MS analysis; type: subcellular
[8] = biological target: T1, Interleukin-1 receptor-associated kinase 4 (Homo sapiens) (UniProt Q9NWZ3); experiment: Inhibition of IRAK4 in human HeLa cells lysate at 10 uM pre incubated for 15 mins followed by ATP acyl phosphate probe addition and measured after 10 mins by LC-MS/MS analysis relative to control; type: subcellular; conditions: time 25.0 min
T1 sequence (whole entry): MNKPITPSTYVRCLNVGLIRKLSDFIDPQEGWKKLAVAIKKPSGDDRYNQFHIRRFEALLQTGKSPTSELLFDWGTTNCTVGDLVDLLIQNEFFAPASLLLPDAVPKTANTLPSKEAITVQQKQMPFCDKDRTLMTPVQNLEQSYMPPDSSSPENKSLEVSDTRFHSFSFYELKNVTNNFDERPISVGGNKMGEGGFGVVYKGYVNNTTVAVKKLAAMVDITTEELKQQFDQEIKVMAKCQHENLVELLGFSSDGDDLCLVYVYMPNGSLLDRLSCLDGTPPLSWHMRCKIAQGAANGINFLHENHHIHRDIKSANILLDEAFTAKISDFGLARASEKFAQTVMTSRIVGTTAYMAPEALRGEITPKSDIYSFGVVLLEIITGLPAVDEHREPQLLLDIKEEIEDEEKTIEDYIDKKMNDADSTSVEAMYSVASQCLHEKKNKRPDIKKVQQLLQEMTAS

[9] = biological target: T2, Phosphatidylinositol 5-phosphate 4-kinase type-2 alpha (Homo sapiens) (UniProt P48426); experiment: Inhibition of PIP5K2A LIP site in human HeLa cells lysate at 50 uM pre incubated for 15 mins followed by ADP acyl phosphate probe addition and measured after 10 mins by LC-MS/MS analysis relative to control; type: subcellular; conditions: time 25.0 min
T2 sequence (whole entry): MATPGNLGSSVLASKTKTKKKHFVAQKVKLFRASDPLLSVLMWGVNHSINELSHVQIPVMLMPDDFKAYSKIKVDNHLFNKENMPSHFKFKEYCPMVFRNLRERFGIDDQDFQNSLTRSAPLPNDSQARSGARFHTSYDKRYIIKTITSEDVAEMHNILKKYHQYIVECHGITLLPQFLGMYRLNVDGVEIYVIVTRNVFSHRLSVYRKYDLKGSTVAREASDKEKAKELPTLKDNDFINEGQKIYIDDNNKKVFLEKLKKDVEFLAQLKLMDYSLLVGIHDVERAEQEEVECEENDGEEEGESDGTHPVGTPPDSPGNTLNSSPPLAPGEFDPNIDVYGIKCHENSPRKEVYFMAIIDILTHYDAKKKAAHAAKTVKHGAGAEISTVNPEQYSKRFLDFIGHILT

[10] = biological target: Cyclin-dependent kinase 2 (Homo sapiens, UniProt P24941); experiment: Inhibition of CDK2 K1 site in human HeLa cells lysate pre incubated for 15 mins followed by ATP acyl phosphate probe addition and measured after 10 mins by LC-MS/MS analysis; type: subcellular
Procedure, shortened: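 KiNativ profiling in HeLa lysate (5 mg/mL total protein). Lysate incubated 15 min with inhibitor at 50, 10, 2, 0.8 or 0 μM. ATP or ADP acylphosphate probe then added (5 μM final) and reacted 10 min. Reaction stopped with urea and analysed by targeted MS, using up to four fragment ions per kinase peptide-probe conjugate. % inhibition taken against untreated lysate. Run in duplicate.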

[11] = biological target: Phosphatidylinositol 5-phosphate 4-kinase type-2 beta (Homo sapiens) (UniProt P78356); experiment: Inhibition of PIP5K2B in human HeLa cells lysate at 50 uM pre incubated for 15 mins followed by ATP acyl phosphate probe addition and measured after 10 mins by LC-MS/MS analysis relative to control; type: subcellular; conditions: time 25.0 min
[12] = biological target: Tyrosine-protein kinase JAK1 (Homo sapiens, UniProt P23458); experiment: Inhibition of JAK1 domain 2 in human HeLa cells lysate at 10 uM pre incubated for 15 mins followed by ATP acyl phosphate probe addition and measured after 10 mins by LC-MS/MS analysis relative to control; type: subcellular; conditions: time 25.0 min
[13] = biological target: Proto-oncogene tyrosine-protein kinase ROS (Homo sapiens) (UniProt P08922); experiment: Inhibition of ROS1 (unknown origin) assessed as remaining activity at 10 uM by ATP-competition binding assay relative to control
[14] = biological target: Ribosomal protein S6 kinase beta-1 (Homo sapiens, UniProt P23443); experiment: Inhibition of P70S6K in human HeLa cells lysate at 50 uM pre incubated for 15 mins followed by ATP acyl phosphate probe addition and measured after 10 mins by LC-MS/MS analysis relative to control; type: subcellular; conditions: time 25.0 min
[15] = biological target: T1, Interleukin-1 receptor-associated kinase 4 (Homo sapiens); experiment: Inhibition of IRAK4 in human HeLa cells lysate at 2 uM pre incubated for 15 mins followed by ATP acyl phosphate probe addition and measured after 10 mins by LC-MS/MS analysis relative to control; type: subcellular; conditions: time 25.0 min
[16] = biological target: Microtubule-associated serine/threonine-protein kinase 3 (Homo sapiens, UniProt O60307); experiment: Inhibition of MAST3 in human HeLa cells lysate at 50 uM pre incubated for 15 mins followed by ATP acyl phosphate probe addition and measured after 10 mins by LC-MS/MS analysis relative to control; type: subcellular; conditions: time 25.0 min

Phosphatidylinositol 5-phosphate 4-kinase type-2 beta (Homo sapiens), sequence (P78356 whole entry, the tested form may be a part): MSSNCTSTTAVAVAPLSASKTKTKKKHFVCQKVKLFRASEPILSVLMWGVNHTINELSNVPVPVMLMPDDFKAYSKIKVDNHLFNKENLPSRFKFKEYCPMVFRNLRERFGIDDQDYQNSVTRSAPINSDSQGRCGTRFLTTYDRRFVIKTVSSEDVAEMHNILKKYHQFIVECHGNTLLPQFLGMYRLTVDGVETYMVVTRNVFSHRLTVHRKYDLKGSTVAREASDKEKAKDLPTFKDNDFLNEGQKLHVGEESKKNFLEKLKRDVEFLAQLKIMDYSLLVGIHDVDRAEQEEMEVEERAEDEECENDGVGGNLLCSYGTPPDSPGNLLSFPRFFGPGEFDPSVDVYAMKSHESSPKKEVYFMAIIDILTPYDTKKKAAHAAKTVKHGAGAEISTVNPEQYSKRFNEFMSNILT
Tyrosine-protein kinase JAK1, sequence (P23458 whole entry, the tested form may be a part): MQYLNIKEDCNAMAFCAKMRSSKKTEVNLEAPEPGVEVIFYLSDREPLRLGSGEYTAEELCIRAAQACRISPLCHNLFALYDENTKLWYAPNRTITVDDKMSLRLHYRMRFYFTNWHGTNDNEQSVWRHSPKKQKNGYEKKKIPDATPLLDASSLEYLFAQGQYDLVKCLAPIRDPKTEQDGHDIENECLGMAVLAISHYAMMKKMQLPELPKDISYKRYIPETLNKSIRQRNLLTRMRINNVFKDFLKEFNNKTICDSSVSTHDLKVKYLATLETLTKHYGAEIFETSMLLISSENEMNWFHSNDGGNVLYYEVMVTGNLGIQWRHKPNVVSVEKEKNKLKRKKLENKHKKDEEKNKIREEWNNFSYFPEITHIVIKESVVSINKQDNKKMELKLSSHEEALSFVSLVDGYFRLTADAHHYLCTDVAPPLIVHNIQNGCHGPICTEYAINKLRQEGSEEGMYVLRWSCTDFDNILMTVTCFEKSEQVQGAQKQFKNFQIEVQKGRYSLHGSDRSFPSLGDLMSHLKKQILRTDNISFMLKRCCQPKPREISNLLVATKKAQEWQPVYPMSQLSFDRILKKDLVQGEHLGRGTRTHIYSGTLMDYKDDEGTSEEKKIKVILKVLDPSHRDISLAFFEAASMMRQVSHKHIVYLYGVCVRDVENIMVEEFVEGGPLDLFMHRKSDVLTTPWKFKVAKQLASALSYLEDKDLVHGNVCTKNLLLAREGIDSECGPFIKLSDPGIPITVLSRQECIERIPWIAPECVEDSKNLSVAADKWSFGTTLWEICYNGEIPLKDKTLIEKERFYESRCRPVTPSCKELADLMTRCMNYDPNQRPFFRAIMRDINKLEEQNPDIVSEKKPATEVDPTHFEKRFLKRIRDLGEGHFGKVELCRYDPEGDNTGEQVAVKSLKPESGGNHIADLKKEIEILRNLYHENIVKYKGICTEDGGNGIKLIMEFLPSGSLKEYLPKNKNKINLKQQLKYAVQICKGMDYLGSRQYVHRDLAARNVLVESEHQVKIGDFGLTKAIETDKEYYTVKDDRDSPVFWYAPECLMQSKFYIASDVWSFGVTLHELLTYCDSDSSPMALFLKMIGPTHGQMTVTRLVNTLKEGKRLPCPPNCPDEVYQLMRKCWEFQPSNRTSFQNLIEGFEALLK
Ribosomal protein S6 kinase alpha-5, sequence (O75582 whole entry, looked up, the tested form may be a part): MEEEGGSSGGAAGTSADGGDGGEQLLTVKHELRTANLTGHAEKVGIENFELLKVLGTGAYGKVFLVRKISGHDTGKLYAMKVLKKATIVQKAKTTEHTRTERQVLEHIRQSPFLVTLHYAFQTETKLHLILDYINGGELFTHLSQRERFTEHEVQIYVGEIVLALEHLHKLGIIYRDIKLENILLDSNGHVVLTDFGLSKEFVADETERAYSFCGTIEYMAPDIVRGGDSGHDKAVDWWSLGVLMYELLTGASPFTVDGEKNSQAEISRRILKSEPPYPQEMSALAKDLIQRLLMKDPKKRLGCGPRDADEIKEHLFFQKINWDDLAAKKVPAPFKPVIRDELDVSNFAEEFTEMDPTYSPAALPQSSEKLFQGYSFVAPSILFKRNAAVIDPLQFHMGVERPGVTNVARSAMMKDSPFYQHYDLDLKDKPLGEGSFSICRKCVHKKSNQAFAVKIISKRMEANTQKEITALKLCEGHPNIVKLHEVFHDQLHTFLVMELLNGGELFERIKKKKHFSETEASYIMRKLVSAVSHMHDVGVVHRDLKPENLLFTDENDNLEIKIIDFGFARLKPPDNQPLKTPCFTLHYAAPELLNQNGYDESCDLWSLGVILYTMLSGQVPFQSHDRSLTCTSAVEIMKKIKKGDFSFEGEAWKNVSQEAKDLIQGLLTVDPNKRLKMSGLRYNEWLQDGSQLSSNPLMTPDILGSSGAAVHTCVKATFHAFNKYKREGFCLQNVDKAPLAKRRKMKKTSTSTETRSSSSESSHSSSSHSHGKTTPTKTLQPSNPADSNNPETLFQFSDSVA
Ribosomal protein S6 kinase beta-2, sequence (Q9UBS0 whole entry): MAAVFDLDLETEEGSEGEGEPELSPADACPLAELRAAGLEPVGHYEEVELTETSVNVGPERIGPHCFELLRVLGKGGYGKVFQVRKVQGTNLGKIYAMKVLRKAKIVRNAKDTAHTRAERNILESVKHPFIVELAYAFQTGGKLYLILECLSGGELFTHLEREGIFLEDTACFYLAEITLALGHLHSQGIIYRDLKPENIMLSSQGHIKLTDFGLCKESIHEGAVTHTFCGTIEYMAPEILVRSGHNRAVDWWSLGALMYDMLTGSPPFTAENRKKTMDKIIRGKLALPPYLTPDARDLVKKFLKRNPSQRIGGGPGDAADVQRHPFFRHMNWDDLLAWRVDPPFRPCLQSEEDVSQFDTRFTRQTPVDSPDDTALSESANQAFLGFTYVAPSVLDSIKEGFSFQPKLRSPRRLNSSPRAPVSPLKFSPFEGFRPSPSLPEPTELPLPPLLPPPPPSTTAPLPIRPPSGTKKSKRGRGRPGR
Cyclin-dependent kinase 12, sequence (Q9NYV4 whole entry): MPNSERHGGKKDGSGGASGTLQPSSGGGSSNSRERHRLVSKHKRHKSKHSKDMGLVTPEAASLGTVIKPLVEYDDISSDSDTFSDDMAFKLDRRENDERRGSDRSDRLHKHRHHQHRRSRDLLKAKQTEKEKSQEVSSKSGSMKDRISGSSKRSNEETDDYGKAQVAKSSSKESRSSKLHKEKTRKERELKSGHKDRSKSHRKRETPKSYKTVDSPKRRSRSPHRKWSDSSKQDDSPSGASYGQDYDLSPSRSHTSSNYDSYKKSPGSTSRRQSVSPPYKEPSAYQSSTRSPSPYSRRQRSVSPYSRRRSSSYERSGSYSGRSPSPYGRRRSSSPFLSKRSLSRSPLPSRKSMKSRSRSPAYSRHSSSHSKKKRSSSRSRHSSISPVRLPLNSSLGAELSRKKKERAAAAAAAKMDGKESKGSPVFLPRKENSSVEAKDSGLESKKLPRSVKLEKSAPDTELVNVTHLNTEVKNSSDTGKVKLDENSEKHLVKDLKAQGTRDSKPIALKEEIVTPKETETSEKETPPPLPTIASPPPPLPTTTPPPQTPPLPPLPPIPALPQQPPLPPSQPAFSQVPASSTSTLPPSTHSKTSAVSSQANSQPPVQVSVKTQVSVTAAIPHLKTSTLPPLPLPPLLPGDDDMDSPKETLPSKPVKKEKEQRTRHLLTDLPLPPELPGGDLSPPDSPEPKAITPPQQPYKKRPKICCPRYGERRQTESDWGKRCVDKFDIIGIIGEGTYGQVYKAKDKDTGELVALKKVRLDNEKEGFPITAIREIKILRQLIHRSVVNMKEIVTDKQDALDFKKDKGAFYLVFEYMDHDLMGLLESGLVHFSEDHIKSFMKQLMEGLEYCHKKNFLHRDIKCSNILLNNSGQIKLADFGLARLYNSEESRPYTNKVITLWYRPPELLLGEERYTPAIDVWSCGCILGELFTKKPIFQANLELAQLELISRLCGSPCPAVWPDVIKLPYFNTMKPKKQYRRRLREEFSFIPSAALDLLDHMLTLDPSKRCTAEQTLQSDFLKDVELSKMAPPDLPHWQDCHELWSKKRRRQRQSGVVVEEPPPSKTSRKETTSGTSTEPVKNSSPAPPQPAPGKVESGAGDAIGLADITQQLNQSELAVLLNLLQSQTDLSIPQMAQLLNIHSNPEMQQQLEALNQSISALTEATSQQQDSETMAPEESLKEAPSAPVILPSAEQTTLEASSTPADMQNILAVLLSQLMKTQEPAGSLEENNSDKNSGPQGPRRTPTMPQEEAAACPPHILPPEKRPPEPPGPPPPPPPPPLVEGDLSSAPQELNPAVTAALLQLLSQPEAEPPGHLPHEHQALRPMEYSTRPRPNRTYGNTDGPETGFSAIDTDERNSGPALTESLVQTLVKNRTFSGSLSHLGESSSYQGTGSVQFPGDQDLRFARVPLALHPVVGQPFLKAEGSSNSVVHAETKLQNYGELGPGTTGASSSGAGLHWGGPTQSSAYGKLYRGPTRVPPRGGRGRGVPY
Ribosomal protein S6 kinase beta-1, sequence (P23443 whole entry, looked up): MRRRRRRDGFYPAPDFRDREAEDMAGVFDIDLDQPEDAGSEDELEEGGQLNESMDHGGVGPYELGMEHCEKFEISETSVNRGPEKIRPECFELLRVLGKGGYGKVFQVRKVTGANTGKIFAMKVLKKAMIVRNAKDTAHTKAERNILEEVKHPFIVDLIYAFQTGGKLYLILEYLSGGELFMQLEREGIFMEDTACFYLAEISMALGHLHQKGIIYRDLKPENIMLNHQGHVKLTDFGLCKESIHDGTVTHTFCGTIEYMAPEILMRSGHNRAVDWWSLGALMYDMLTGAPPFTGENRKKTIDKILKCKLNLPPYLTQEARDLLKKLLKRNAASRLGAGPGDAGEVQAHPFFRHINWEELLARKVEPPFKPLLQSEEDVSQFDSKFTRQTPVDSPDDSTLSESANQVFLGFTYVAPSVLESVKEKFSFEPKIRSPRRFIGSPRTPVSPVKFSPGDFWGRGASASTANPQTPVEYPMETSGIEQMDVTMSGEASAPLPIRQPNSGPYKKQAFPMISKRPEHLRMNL

Compound `CCOc1cc(N2CCC(O)CC2)ccc1Nc1ncc2c(n1)N(C)c1ccccc1C(=O)N2C` has an IC50 [1] of over 50 µM, an IC50 [2] of over 50 µM and an inhibition [3] of 1.8%. For the same compound, the inhibition [4] was 3.7%, the IC50 [5] was over 50 µM and the inhibition [6] was 1.9%. The IC50 [7] was over 50 µM, the inhibition [8] was 10.5% and the inhibition [9] was 15.1%. For the same compound, the IC50 [10] was over 50 µM, the inhibition [11] was 6.9% and the inhibition [12] was -5.7%. It also gave an Activity [13] of 15%, an inhibition [14] of -3.8% and an inhibition [15] of 6.7%. It also gave an inhibition [16] of -5.8%.
